Vif inh = inhibitors of HIV Vif; HEK293T cells, Vif self-association by quenched fluorescence, imaging, 24 h; 340,000 compounds, 0.35% hits; inhibition, % at 7.49 µM; in the data active means inhibition above about 50%, passing the limit was not always enough; inconclusive means no clear call, values can overlap the other calls; inactive means below about 31%
PGC1a acetyl inh = lowers PGC1a acetylation signal in U2OS cells; AlphaScreen anti-acetyl-lysine; with virally co-expressed GCN5 acetyltransferase; inhibition, % at 15.6 µM; 350,000 compounds, 0.17% hits; AID 651687;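 active means every replicate shows inhibition of at least 40%; inconclusive means mean inhibition at least 40% but some replicate below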;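 further: 0% = neutral control wells and 100% = positive control wells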
PglD DTNB = PglD (C. jejuni) enzyme inhibition | AID 602405 | 360,000 compounds, 0.098% hits | inhibition, % at 12.5 µM | purified PglD enzyme, DTNB colorimetric CoA detection; in the data active means inhibition above about 16%, passing the limit was not always enough; inconclusive means no clear call, values can overlap the other calls
Ecoli rRNA inh = inhibits bacterial ribosomal RNA function over humanized ribosomes; E. coli WT GFP vs humanized-ribosome RFP mutants, fluorescence, 24 h; hits give low values; DMSO median 0, no signal -100; GFP signal change (wild-type ribosome), % (concentration not given with the values); 350,000 compounds, 1.6% hits; AID 720706;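 active means significant combined selectivity score with lowered wild-type GFP, culture density cut under 30%, mutant RFP and density less affected; inactive means any of these conditions unmet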
FGF22 binding = FGF22 (human) thermal shift binding; Q9HCT0; recombinant FGF22 thermal shift, SYPRO orange fluorescence; percent of sucrose octasulfate shift, DMSO zero; activity (Tm shift, normalised), % at 9.99 µM; 340,000 compounds, 1.5% hits;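 active means mean Tm shift, scaled 0 neutral to 100 positive control, at about 1.3% or above, every replicate too, limit read from the data; inconclusive means no clear call, values can overlap the other calls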
Target sequence (Q9HCT0 whole entry, looked up): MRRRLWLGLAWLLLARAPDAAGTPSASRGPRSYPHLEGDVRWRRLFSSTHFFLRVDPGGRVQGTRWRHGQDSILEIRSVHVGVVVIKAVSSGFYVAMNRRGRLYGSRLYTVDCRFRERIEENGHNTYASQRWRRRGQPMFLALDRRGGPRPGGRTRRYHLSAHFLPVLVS
Cneo AK release = causes C. neoformans cell lysis; lysis activity, % at 15 µM; 360,000 compounds, 0.2% hits; adenylate kinase release luminescence, 4 h; normalised: neutral wells 0, clomiphene wells 100;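 active means mean lysis activity across replicates of at least 80%, whatever share of replicates individually reach that level; inactive means mean lysis activity below 80%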
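Material: C. neoformans cells | Amount: Yeast cell density of 5 × 10^6 cells/mL | Medium: Fresh YPD growth medium | Dosing: Single dose | Times: Static 4 h at 37 °C with compound, 1 h detection | Detection: AK luminescence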
HepG2 cytotox = kills or reduces viability of HepG2 cells; shares compounds with Ecoli rRNA inh; ATP luminescence, 72 h; activity change, negative = cytotoxicity, unspecified at 26 µM; 30 tested, under 10 active; AID 743480;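 active means compounds whose fitted half-maximal signal-loss concentration is at most twice their highest valid dose; inconclusive means flat curve with 30 to 70% signal loss, or poor fit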
AID977621 = wild-type E. coli growth inhibition versus H69 humanized strain – H69 mutant RFP, wild-type GFP, cherry-pick, dose response; shares compounds with Ecoli rRNA inh; fluorescence, 24 h; activity change, negative = inhibition at 50 µM; 1,900 tested, under 10 active; AID 977621;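 active means Wild-type ribosome reporter drop at least double the humanized mutant ribosome reporter drop, growth loss under a set limit; inconclusive means no clear call, values can overlap the other calls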;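 further: wild-type GFP and H69 mutant RFP strains grown together 50/50 in each well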
AID977628 = E. coli growth inhibition, wild-type GFP versus h24 humanized RFP strain, dose response, h24 mutant RFP vs wild-type GFP, cherry-pick. shares compounds with Ecoli rRNA inh. E. coli WT GFP strain growth, fluorescence, 24 h. activity change, negative = inhibition at 50 µM. 1,900 tested, under 10 active;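 active means compound lowering the normal-ribosome reporter at least twice as much as the humanized-ribosome reporter, growth loss under a set limit; inconclusive means no clear call, values can overlap the other calls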;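 further: wild-type GFP and h24 humanized RFP strains co-cultured 1 to 1 per well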
* marks the source's active call; other numbers are inactive results. Shown are actives, neighbours in structure and some others; about 2.9% of the full set was active somewhere.

`CC(=O)CSc1ccc(-c2nc3ccccc3[nH]2)cn1` gave Vif inh -3.2, PglD DTNB -5.3, Ecoli rRNA inh -23.7*, FGF22 binding -0.6, Cneo AK release -2.9, AID977621 2.76 and AID977628 -1.67.
`CCCc1nc2oc3c(NCCCN(C)C)ncnc3c2c2c1CCCC2` gave Vif inh -0.5, PGC1a acetyl inh -20.7, PglD DTNB -3.4, Ecoli rRNA inh -22.6*, FGF22 binding 0.0, Cneo AK release -1.1 and AID977621 -7.31.
CN(C)CCCN(C(=O)c1ccc(C(=O)c2ccccc2)cc1)c1nc2c(F)cccc2s1 was read as Vif inh -3.6, PGC1a acetyl inh -9.9, PglD DTNB 0.9, Ecoli rRNA inh -36.8, FGF22 binding -0.3 and Cneo AK release 11.6.
Screening CN(C)CC(=O)N[C@@H]1CC[C@@H](CCNC(=O)Nc2ccc(Cl)cc2)O[C@H]1CO returned PGC1a acetyl inh 1.0, PglD DTNB -0.4, Ecoli rRNA inh -27.6*, FGF22 binding -0.9, Cneo AK release -2.1 and AID977628 inconclusive.
For CCCn1nnnc1NCc1ccccc1OCc1cccs1 the results were Vif inh -5.4, PGC1a acetyl inh 6.2, PglD DTNB 0.5, Ecoli rRNA inh -20.1*, FGF22 binding 0.0, Cneo AK release -2.3 and AID977621 -10.3.
Screening COc1cccc(NC(=O)CSc2nc3c(sc4ccccc43)c(=O)n2CCN(C)C)c1 returned Vif inh -6.0, PGC1a acetyl inh 0.0, Ecoli rRNA inh -21.6*, FGF22 binding 0.0, AID977621 inconclusive and AID977628 -5.45.
For CC(C)CC#Cc1ccc2c(c1)O[C@@H](CN(C)Cc1ccc(F)cc1)[C@H](C)CN([C@@H](C)CO)S2(=O)=O the results were PGC1a acetyl inh -2.7, PglD DTNB -0.3, Ecoli rRNA inh 4.3, FGF22 binding -0.2 and Cneo AK release 9.9.
For C=CCn1c(SCC(=O)Nc2ccc(F)cc2)nc2cc(C(=O)O)ccc2c1=O the results were Vif inh 5.2, Ecoli rRNA inh -2.8 and FGF22 binding 0.2.
For CCCCc1n(CC(=O)c2ccc(Cl)cc2)c2ccccc2[n+]1C the results were Vif inh 13.1, PGC1a acetyl inh -1.0, PglD DTNB 2.1, Ecoli rRNA inh -19.1*, FGF22 binding 0.1, Cneo AK release 1.6 and AID977628 -1.44.
CC1(Cc2ccccc2C#N)C(=O)Nc2cc(-c3ccccc3Cl)ccc21 (stereo not given) was read as Vif inh 27.3, PglD DTNB -5.5, Ecoli rRNA inh -11.1*, FGF22 binding -0.1, Cneo AK release -1.1 and HepG2 cytotox 8.46.
Screening O=C(c1cccc2ccccc12)C1CCCN(C(=O)CCc2cnccn2)C1 (stereo not given) returned Vif inh 1.1, PglD DTNB 6.0, Ecoli rRNA inh -21.1*, FGF22 binding 0.3, Cneo AK release -1.1, AID977621 -11.2 and AID977628 -12.
CN(C)C(=O)c1cccc(-c2ccc3c(c2)[C@@H]2[C@@H](CCN2C(=O)c2cccnc2)[C@@H](CO)N3)c1 was read as PGC1a acetyl inh -1.7, PglD DTNB -1.7, Ecoli rRNA inh -1.6, FGF22 binding -0.3 and Cneo AK release -0.8.
For O=C(Nc1ccccc1Cl)c1ccc2c(c1)N(Cc1ccc(F)cc1)C(=O)CS2=O (stereo not given) the results were Vif inh 0.3, PglD DTNB 0.9, Ecoli rRNA inh -23.0*, Cneo AK release -0.7 and AID977621 -11.5.
CN1OC[C@@H]2CN(C(=O)c3ccco3)[C@H](c3ccc(-c4ccc(C#N)cc4)cc3)C[C@@H]21 was read as Vif inh -0.3, PGC1a acetyl inh 4.3, Ecoli rRNA inh -18.7*, FGF22 binding -0.1, AID977621 -5.44 and AID977628 -4.72.
`O=C(COC(=O)c1ccc(O)cc1)Nc1ccccc1` gave PglD DTNB -0.2, Ecoli rRNA inh -21.3*, FGF22 binding -0.2, Cneo AK release -0.9, AID977621 -5.03 and AID977628 -0.613.
`CC(C)NC(=O)Nc1ccc2c(c1)C(=O)N(C)C[C@@H](C)[C@H](CN(C)S(C)(=O)=O)O2` gave Ecoli rRNA inh -2.7.
`O=C(C[C@@H]1C[C@@H]2c3cc(NC(=O)Nc4ccccc4F)ccc3O[C@@H]2[C@H](CO)O1)NCC(F)(F)F` gave PGC1a acetyl inh -9.0, PglD DTNB 4.2, Ecoli rRNA inh -1.1, FGF22 binding 0.2 and Cneo AK release -0.7.
For COC(=O)c1sc(C(C)(C)C)cc1CS(=O)(=O)c1ccc(Cl)cc1 the results were Vif inh -7.0, Ecoli rRNA inh -30.6*, FGF22 binding 15.0*, AID977621 1.61 and AID977628 -3.78.
Screening COc1ccc(-c2nc(C3CCCCC3)no2)cc1OC returned Vif inh -4.3, PGC1a acetyl inh -0.8, PglD DTNB -1.6, Ecoli rRNA inh -19.1*, FGF22 binding -0.1, Cneo AK release -9.1, AID977621 -0.859 and AID977628 -16.5.
`CN(C)C(=O)c1cccc(-c2ccc3c(c2)[C@H]2[C@H](CCN2C(=O)C2CCCCC2)[C@@H](CO)N3)c1` gave PGC1a acetyl inh -7.4, PglD DTNB 0.8, Ecoli rRNA inh -5.9, FGF22 binding 0.0 and Cneo AK release -15.6.
Screening O=C(Nc1ccc(S(=O)(=O)NC2=NCCCCC2)cc1)c1ccc([N+](=O)[O-])s1 returned Vif inh -4.8, PGC1a acetyl inh -43.0, PglD DTNB -4.2, Ecoli rRNA inh -20.4*, FGF22 binding -0.3, Cneo AK release -3.8, AID977621 inconclusive and AID977628 -4.13.
Screening O=C(COc1ccccc1)N(Cc1ccco1)c1ccc(O)cc1 returned Vif inh 21.6, PGC1a acetyl inh 4.6, PglD DTNB -3.6 and Cneo AK release 1.1.
Screening COc1ccc([Si](C)(C)[C@H]2[C@H](CCn3cc(CCO)nn3)O[C@@]3(C(=O)N(C)c4c(Br)cc(C)cc43)[C@@H]2C)cc1 returned PGC1a acetyl inh -24.1, PglD DTNB -1.5, FGF22 binding -0.9 and Cneo AK release -1.0.
For N#Cc1ccc(-c2ccc([C@H]3[C@@H](CO)N4C(=O)CN(C(=O)C5CCCC5)C[C@H]34)cc2)cc1 the results were PGC1a acetyl inh -9.1 and Ecoli rRNA inh -2.3.

Assay outcomes deposited in PubChem BioAssay by Broad Institute.
